How the values were obtained:
[1] = Antiinflammatory activity in human neutrophils assessed as inhibition of fMLP/CB-induced elastase release incubated for 5 mins prior to fMLP/CB challenge; assay type: functional, cell-based; conditions: Neutrophil
In short: (§1)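 Donor neutrophils (healthy adults, 20−30 y), purified by dextran sedimentation, Ficoll Hypaque and hypotonic lysis, kept in Ca2+-free HBSS pH 7.4 at 4 °C. Cells at 6 × 10^5/mL with MeO-Suc-Ala-Ala-Pro-Val-p-nitroanilide 100 μM as elastase substrate, equilibrated 37 °C 2 min before compound addition. Mean ± SEM, n = 3 or 4.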

[2] = Antiinflammatory activity in human neutrophils assessed as inhibition of fMLP/CB-induced elastase release at 10 uM incubated for 5 mins prior to fMLP/CB challenge; assay type: functional; conditions: Neutrophil; in short: as §1
[3] = Antiinflammatory activity in human neutrophils assessed as inhibition of fMLP/CB-induced superoxide anion generation at 10 uM incubated for 5 mins prior to fMLP/CB challenge; assay type: functional; conditions: Neutrophil
In short: (§2)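 Neutrophils from healthy adult donors (20−30 y), enriched by dextran sedimentation, Ficoll Hypaque centrifugation and hypotonic lysis, held in Ca2+-free HBSS pH 7.4 at 4 °C. Cells (6 × 10^5/mL) with ferricytochrome c 0.5 mg/mL and Ca2+ 1 mM, 37 °C 2 min, DMSO control. CB 1 μg/mL 3 min, then fMLP 100 nM 10 min. O2•− read as SOD-inhibitable cytochrome c reduction. Mean ± SEM, n = 3 or 4.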

[4] = Antiinflammatory activity in human neutrophils assessed as inhibition of fMLP/CB-induced superoxide anion generation incubated for 5 mins prior to fMLP/CB challenge; assay type: functional, cell-based; conditions: Neutrophil; in short: as §2
[5] = tested on: MOLT-4; assay: Cytotoxicity against human MOLT4 cells after 6 hrs by Alamar Blue assay; assay type: functional; conditions: MOLT-4, 6 h, read-out: ED50 (the source's name)
[6] = tested on: K562; assay: Cytotoxicity against human K562 cells after 6 hrs by Alamar Blue assay; assay type: functional; conditions: K562, 6 h, read-out: ED50 (the source's name)
[7] = tested on: T47D; assay: Cytotoxicity against human T47D cells after 3 hrs by Alamar Blue assay; assay type: functional; conditions: read-out: ED50 (the source's name)

Structure (SMILES)	IC50 [1] [µM]	inhibition at 10 µM [2] [%]	inhibition at 10 µM [3] [%]	IC50 [4] [µM]	EC50 [5] [µM]	EC50 [6] [µM]	EC50 [7] [µM]
CC(=O)O[C@H]1[C@H](C(C)C)[C@@H]2[C@@H]([C@H]3C[C@](C)(O)[C@@H](OC(C)=O)CC[C@@](C)(OC(C)=O)[C@@H]2O3)[C@](O)(CCl)[C@H]1OC(C)=O	> 10	6.42	9.36	> 10	–	–	–
CC(=O)O[C@H]1[C@H](C(C)C)[C@@H]2[C@@H]([C@H]3C[C@](C)(O)[C@H](O)CC[C@@](C)(OC(C)=O)[C@@H]2O3)[C@](O)(CCl)[C@H]1OC(C)=O	> 10	7.3	5.02	> 10	–	–	–
CC(=O)O[C@H]1C[C@H](C(C)C)[C@@H]2[C@@H]([C@H]3C[C@](C)(O)[C@@H](OC(C)=O)CC[C@@](C)(OC(C)=O)[C@@H]2O3)[C@]1(O)CCl	> 10	-1.19	8.92	> 10	–	–	–
CC(=O)O[C@H]1C[C@H](C(C)C)[C@@H]2[C@@H]([C@H]3C[C@](C)(O)[C@@H](O)CC[C@@](C)(OC(C)=O)[C@@H]2O3)[C@]1(O)CCl	> 10	9.18	3.37	> 10	–	–	–
C=C1[C@H]2[C@@H]([C@@H](C(C)C)C[C@@H]1O)[C@H]1O[C@@H]2C[C@](C)(O)[C@@H](OC(=O)Cc2ccccc2)CC[C@@]1(C)OC(=O)CCC	2.92	89.2	81.6	3.13	4.35	7.97	8.58
C=C1[C@H]2[C@@H]([C@H](C(C)C)[C@H](OC(C)=O)[C@@H]1O)[C@H]1O[C@@H]2C[C@](C)(O)[C@@H](OC(C)=O)CC[C@@]1(C)OC(=O)CCC	> 10	6.47	10.5	> 10	–	–	–
C=C1[C@H]2[C@@H]([C@@H](C(C)C)[C@H](O)[C@@H]1OC(C)=O)[C@H]1O[C@@H]2C[C@](C)(O)[C@@H](OC(C)=O)CC[C@@]1(C)OC(=O)CCC	> 10	16.8	2.92	> 10	–	–	–
C=C1[C@H]2[C@@H]([C@@H](C(C)C)[C@H](OC(C)=O)[C@@H]1O)[C@H]1O[C@@H]2C[C@](C)(O)[C@@H](O)CC[C@@]1(C)OC(=O)CCC	> 10	7.35	1.17	> 10	–	–	–
C=C1[C@H]2[C@H]([C@H]3O[C@@H]2C[C@](C)(O)[C@@H](OC(C)=O)CC[C@@]3(C)OC(C)=O)[C@H](C(C)C)C[C@@H]1O	> 10	7.33	14.7	> 10	–	–	–
C=C1[C@H]2[C@@H]([C@@H](C(C)C)C[C@@H]1O)[C@H]1O[C@@H]2C[C@](C)(O)[C@@H](O)CC[C@@]1(C)OC(C)=O	> 10	11.6	7.14	> 10	–	–	–
C=C1C[C@H]2O[C@H]([C@H]3[C@@H]2C(=C)[C@@H](O)C[C@@H]3C(C)C)[C@](C)(OC(C)=O)CC[C@@H]1O	> 10	0.62	3.2	> 10	–	–	–
O=c1[nH]cc(F)c(=O)[nH]1 [FLUOROURACIL]	–	–	–	–	15.1	16.2	50.2
